The record followed here is ChEMBL document CHEMBL3352271, “Antitrypanosomal quinoline alkaloids from the roots of Waltheria indica” (J Nat Prod, 2014).

The subject of data set [1] is Trypanosoma brucei brucei. Kind of data set: Antitrypanosomal activity against Trypanosoma brucei brucei NYSM bloodstream forms incubated for 46 hrs by alamar blue assay. It counts as functional, organism-based. In a few lines:
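Bloodstream parasites grown in HMI-9 medium with 10% FCS, wild type. Plated at a final density of 0.5 × 10^5 cells/mL with compound dilutions for 46 h, then AlamarBlue added for 2 more h. Fluorescence read at excitation 530 nm, emission 584 nm. IC50 from nonlinear sigmoidal dose–response fit; triplicate runs, reported ± SD.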

Data set [2] has as its system Trypanosoma brucei rhodesiense. Kind of data set: Antitrypanosomal activity against Trypanosoma brucei rhodesiense STIB900 trypomastigote forms. Type of data set: functional, organism-based.
In the next data set the test system is Trypanosoma cruzi. The data set can be described thus: Antitrypanosomal activity against LacZ expressing Trypanosoma cruzi Tuluhaen C2C4 amastigotes. It counts as functional, organism-based.
The test system of a further data set is L6. Kind of data set: Cytotoxicity against rat L6 cells. It counts as cell-based.
Data set [3] is described as follows: Selectivity index, ratio of IC50 against rat L6 cells to IC50 against Trypanosoma cruzi Tuluhaen C2C4. The conditions noted are these: read-out: Ratio IC50. Type of data set: toxicity, cell-based. In a few lines:
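Selectivity index calculated as the IC50 for L6 cytotoxicity divided by the IC50 for antitrypanosomal activity against T. cruzi amastigotes (Tulahuen C4).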

Regarding `CCCCCCCC[C@H]1CCCc2c1c(=O)c(OC)c(C)n2OC`, the concentration for half-maximal inhibition (IC50) in data set [1] was greater than 100 µM; in data set [2], 53.3 µM; in the data set with Trypanosoma cruzi it was 0.1 µM; in the data set with L6, 0.19 µM. For the same compound, the selectivity ratio in data set [3] came out at 1.9.
`CCCCCCCC[C@@H]1CCCc2[nH]c(C)c(OC)c(=O)c21`: the IC50 in data set [1] is greater than 100 µM; in data set [2], 32.6 µM; in the data set with Trypanosoma cruzi, 0.49 µM; with L6 it was 0.75 µM. Besides, the selectivity ratio in data set [3] came out at 1.5.
For `CCCCCCCC[C@H]1CC[C@@H](OC)c2[nH]c(C)c(OC)c(=O)c21` the same measures were 80.3 µM, 38.5 µM, 0.23 µM, 0.91 µM and 4.
For `CCCCCCCCc1ccc(OC)c2[nH]c(C)c(OC)c(=O)c12` the same measures were 31 µM, 38.6 µM, 1.1 µM, 25.7 µM and 22.7.
For `COc1c(C)n(OC)c2c(c1=O)[C@@H](CCCCCc1ccccc1)CCC2` the same measures were 24.1 µM, 30.4 µM, 0.02 µM, 0.64 µM and 33.8.
`COc1c(C)n(OC)c2c(c1=O)[C@@H](CCCCCc1ccccc1)CC[C@H]2OC`: the IC50 in data set [2] stood at 35.9 µM; with Trypanosoma cruzi, 0.04 µM; in the data set with L6 it was 0.26 µM. In addition, in data set [3], the selectivity ratio turned out to be 6.5.
Take `CCCCCCCC[C@@H]1CCCc2c1c(=O)c(OC)c(CO)n2OC`: the IC50 is greater than 100 µM in data set [1], 87.9 µM in data set [2], 2.2 µM with Trypanosoma cruzi and 22.1 µM with L6. The selectivity ratio in data set [3] is 10.1.
For the compound `CCCCCCCC[C@H]1CC[C@@H](OC)c2c1c(=O)c(OC)c(C)n2OC`, the concentration for half-maximal inhibition (IC50) in data set [1] is greater than 100 µM; in data set [2], 45.8 µM; with Trypanosoma cruzi it was 0.04 µM; in the data set with L6, 0.07 µM. For the same compound, in data set [3], the selectivity ratio was 1.8.
For `COc1c(OC)c(C)[n+]([O-])c2c1[C@H](CCCCCc1ccccc1)CCC2`, the IC50 in data set [2] turned out to be 55.7 µM; in the data set with Trypanosoma cruzi it was 3.1 µM; in the data set with L6, 41.1 µM. Further, the selectivity ratio in data set [3] was found to be 13.5.
`CCCCCCCC[C@H]1CCC(=O)c2[nH]c(C)c(OC)c(=O)c21`: the IC50 is greater than 100 µM in data set [1], 14.3 µM in data set [2], 0.17 µM in the data set with Trypanosoma cruzi and 184 µM with L6. In addition, in data set [3], the selectivity ratio turned out to be 1080.
Turning to `O=C(Cn1ccnc1[N+](=O)[O-])NCc1ccccc1` [BENZNIDAZOLE], the IC50 in the data set on Trypanosoma cruzi worked out at 2.9 µM.
Compound `Cc1ccc(C(=O)Nc2ccc(S(=O)(=O)O)c3cc(S(=O)(=O)O)cc(S(=O)(=O)O)c23)cc1NC(=O)c1cccc(NC(=O)Nc2cccc(C(=O)Nc3cc(C(=O)Nc4ccc(S(=O)(=O)O)c5cc(S(=O)(=O)O)cc(S(=O)(=O)O)c45)ccc3C)c2)c1` [SURAMIN] came in with a half-inhibitory concentration (IC50) in data set [1] of 0.31 µM.
